In ChEMBL document CHEMBL4425094, “Novel Benzo[a]quinolizidine Analogs Induce Cancer Cell Death through Paraptosis and Apoptosis” (J Med Chem, 2016):
The source made the active and inactive calls. The calls are words filed in the database; no cut-off is given here.

Key:
[1] = test system: PC-3; assay: Cytotoxicity against human PC3 cells assessed as cell growth inhibition after 24 hrs by MTT assay; format: functional, cell-based; conditions: PC-3, 24 h
How it was run: (§1)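 Cells seeded 24 h in RPMI 1640 + 10% FBS. RWPE-1 was kept in K-SFM with bovine pituitary extract and EGF. Cells then exposed to compounds for 24 h at 37 °C, 5% CO2, with DMSO vehicle and docetaxel as positive control. MTT added for 4 h, absorbance read at 570 nm. Triplicate runs, IC50 reported as mean of three experiments.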

[2] = test system: RWPE-1; assay: Cytotoxicity against human RWPE1 cells assessed as cell growth inhibition after 24 hrs by MTT assay; format: cell-based; conditions: RWPE-1, 24 h; how it was run: as §1
[3] = test system: DU-145; assay: Cytotoxicity against human DU145 cells assessed as cell growth inhibition after 24 hrs by MTT assay; format: functional, cell-based; conditions: DU-145, 24 h; how it was run: as §1
[4] = test system: PC-3M; assay: Antitumor activity against human PC3M-lluc-C6 cells xenografted in athymic Balb/c mouse assessed as tumor growth inhibition at 15 mg/kg, ip administered every 2 days measured on day 18; format: functional; conditions: read-out: TGI
[5] = test system: PC-3M; assay: Antitumor activity against human PC3M-lluc-C6 cells xenografted in athymic Balb/c mouse assessed as decrease in tumor burden by measuring photon intensity at 15 mg/kg, ip measured on day 9 by bioluminescence method (reference value: 6.501 x 10^9 photons/s/cm2); format: functional
[6] = test system: HeLa; assay: Cytotoxicity against human HeLa cells assessed as cell growth inhibition after 24 hrs by MTT assay; format: functional, cell-based; how it was run: as §1
[7] = test system: PC-3M; assay: Antitumor activity against human PC3M-lluc-C6 cells xenografted in athymic Balb/c mouse assessed as decrease in tumor burden by measuring photon intensity at 15 mg/kg, ip measured on day 18 by bioluminescence method (reference value: 2.332 x 10^10 photons/s/cm2); format: functional
[8] = test system: MDA-MB-231; assay: Cytotoxicity against human MDA-MB-231 cells assessed as cell growth inhibition after 24 hrs by MTT assay; format: functional, cell-based; conditions: MDA-MB-231, 24 h; how it was run: as §1
[9] = test system: K562; assay: Cytotoxicity against human K562 cells assessed as cell growth inhibition after 24 hrs by MTT assay; format: functional, cell-based; conditions: K562, 24 h; how it was run: as §1
[10] = Toxicity in athymic Balb/c mouse assessed as body weight loss at 15 mg/kg, ip administered every 2 days for 18 days; format: organism-based; conditions: in vivo
How it was run: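 Male athymic BALB/c-nu mice bearing subcutaneous PC3M-luc-C6 xenografts, n = 5 per group. Dosing was 15 mg/kg i.p. every 2 days for 18 days versus placebo and docetaxel 15 mg/kg groups. Body weight was recorded over the treatment period.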

[11] = test system: PC-3; assay: Induction of morphological changes in human PC3 cells assessed as formation of massive cytoplasmic vacuoles at 1 uM after 12 hrs by confocal microscopic analysis; format: functional, cell-based
[12] = test system: MCF7; assay: Cytotoxicity against human MCF7 cells assessed as cell growth inhibition after 24 hrs by MTT assay; format: functional, cell-based; conditions: MCF7, 24 h; how it was run: as §1
[13] = test system: PC-3; assay: Induction of autophagy in human PC3 cells transfected with mRFP-GFP-LC3 assessed as LC3 granulation of LC3 at 0.5 uM after 8 hrs by fluorescence microscopic analysis; format: functional, cell-based
How it was run: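 PC3 cells transfected with an mRFP-GFP-LC3 reporter plasmid, then treated 8 h with 1 μM test agent or 0.5 μM rapamycin (autophagy inducer). Imaged by confocal fluorescence microscopy: yellow puncta (overlapping red/green) scored as autophagosomes, red-only puncta as autolysosomes, since GFP is quenched in acidic lysosomes.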

SMILES | IC50 [1] | IC50 [2] | IC50 [3] | inhibition in vivo at 15 mg/kg [4] | Activity [5] | IC50 [6] | Activity [7] | IC50 [8] | IC50 [9] | Activity [10] | Activity [11] | IC50 [12] | Activity [13]
CC(=O)O[C@@]12CO[C@@H]1C[C@H](O)[C@@]1(C)C(=O)[C@H](O)C3=C(C)[C@@H](OC(=O)[C@H](O)[C@@H](NC(=O)OC(C)(C)C)c4ccccc4)C[C@@](O)([C@@H](OC(=O)c4ccccc4)[C@H]21)C3(C)C [DOCETAXEL ANHYDROUS] | 13 nM | 1730 nM | 26 nM | 92% | 3.513 ×10⁹ /s/cm2 | 61 nM | 1.92 ×10⁹ /s/cm2 | 32 nM | 39 nM | 13.3 g | inactive | 22 nM | –
Cc1cc(C)cc(COc2cc3c(cc2OCc2cc(C)cc(C)c2)[C@@H]2C[C@@H](O)C[C@@H](C)N2CC3)c1 (racemic) | 720 nM | 1350 nM | 1510 nM | – | – | 3240 nM | – | 1330 nM | 2350 nM | – | Active | 650 nM | –
Cc1cc(C)cc(COc2cc3c(cc2OCc2cc(C)cc(C)c2)[C@@H]2C[C@](C)(O)C[C@@H](C)N2CC3)c1 | 890 nM | 4770 nM | 1950 nM | – | – | 1250 nM | – | 2350 nM | 1460 nM | – | Active | 500 nM | –
C[C@@H]1C[C@@H](O)C[C@H]2c3cc(OCc4cc(C(F)(F)F)cc(C(F)(F)F)c4)c(OCc4cc(C(F)(F)F)cc(C(F)(F)F)c4)cc3CCN12 | 450 nM | 1150 nM | 1740 nM | – | – | 2010 nM | – | 510 nM | 1350 nM | – | Active | 520 nM | –
C[C@@H]1C[C@@](C)(O)C[C@H]2c3cc(OCc4cc(C(F)(F)F)cc(C(F)(F)F)c4)c(OCc4cc(C(F)(F)F)cc(C(F)(F)F)c4)cc3CCN12 | 610 nM | 2570 nM | 2240 nM | – | – | 1210 nM | – | 530 nM | 1840 nM | – | Active | 810 nM | –
C[C@@H]1C[C@@H](O)C[C@H]2c3cc(OCc4cccc(F)c4)c(OCc4cccc(F)c4)cc3CCN12 | 820 nM | 1490 nM | 3850 nM | – | – | 1730 nM | – | 580 nM | 1420 nM | – | Active | 490 nM | –
C[C@@H]1C[C@@](C)(O)C[C@H]2c3cc(OCc4cccc(F)c4)c(OCc4cccc(F)c4)cc3CCN12 | 410 nM | 1860 nM | 2140 nM | – | – | 960 nM | – | 590 nM | 1010 nM | – | Active | 470 nM | –
COc1ccc([C@@H]2C[C@@H](O)C[C@H]3c4cc(OCc5cc(C)cc(C)c5)c(OCc5cc(C)cc(C)c5)cc4CCN23)cc1OC | 1150 nM | 3040 nM | 4530 nM | – | – | 3050 nM | – | 970 nM | 3950 nM | – | Active | 1320 nM | –
CO[C@H]1C[C@@H]2CC[C@@H](C)[C@@](O)(O2)C(=O)C(=O)N2CCCC[C@H]2C(=O)O[C@H]([C@H](C)C[C@@H]2CC[C@@H](O)[C@H](OC)C2)CC(=O)[C@H](C)/C=C(\C)[C@@H](O)[C@@H](OC)C(=O)[C@H](C)C[C@H](C)/C=C/C=C/C=C/1C | – | – | – | – | – | – | – | – | – | – | – | – | Active
C[C@@H]1C[C@H](O)C[C@H]2c3cc(OCc4cc(C(F)(F)F)cc(C(F)(F)F)c4)c(OCc4cc(C(F)(F)F)cc(C(F)(F)F)c4)cc3CCN12 | 680 nM | 2320 nM | 1870 nM | – | – | 2840 nM | – | 560 nM | 1150 nM | – | Active | 1870 nM | –
